Assay results: ChEMBL document CHEMBL1156525, “A small-molecule therapeutic lead for Huntington's disease: preclinical pharmacology and efficacy of C2-8 in the R6/2 transgenic mouse” (Proc Natl Acad Sci U S A, 2007)
Active and inactive are the calls of the source. The calls are words filed in the database; no cut-off is given here.

Experiments:
[1] = system: PC-12; assay: Inhibition of polyQ aggregation in rat PC12 cells; type: functional, cell-based
[2] = system: Mus musculus; assay: Decrease in striatal nuclear aggregate volume in R6/2 mouse at 200 mg/kg by nucleator method; type: functional; design: scale not given: the % may be the effect or the level left
Outline: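 R6/2 mice dosed orally twice daily from 3 weeks of age, perfusion-fixed at 90 days. Floating forebrain sections at the anterior commissure crossing were stained with EM48 (1:2,000) for 2 days, then biotinylated secondary antibody and ABC development. Intranuclear aggregate volume in the striatum measured by the nucleator method. Compared with vehicle-treated R6/2 mice.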

[3] = Half life in po dosed mouse brain; type: ADME, organism-based
Outline: (§1)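 Wild-type mice given single oral doses of 5, 10, 25 or 50 mg/kg. Plasma and brain sampled at 1, 4 and 8 h after dosing, and also at 16 and 24 h. Drug measured by HPLC/MS. n = 5; SD. Half-lives derived from the concentration–time course.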

[4] = system: Brain; assay: Drug concentration in mouse brain at 10 mg/kg, po after 16 hrs; type: ADME, organism-based; design: dose 10 mg/kg, route oral; settings: in vivo; outline: as §1
[5] = system: Mus musculus; assay: Toxicity in R6/2 mouse assessed as survival at 200 mg/kg/12 hrs for 4 weeks; type: organism-based; settings: in vivo
[6] = Inhibition of opioid receptor
Outline: (§2)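 Screened against a panel of 60 receptors, ion channels and transporters expressed in mammalian brain. Receptor-binding profile reported as IC50.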

[7] = Drug level in mouse cerebral cortex at 50 mg/kg, po administered for 5 days after 5 hrs; type: ADME, organism-based; design: dose 50 mg/kg, route oral; settings: read-out: Drug uptake
Outline: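 Wild-type mice (n = 5) given 50 mg/kg by oral gavage as a suspension for 5 days. Killed 5 h after the last dose. Cortex (20–30 mg) sonicated in acetonitrile/0.4% acetic acid at −10°C, centrifuged, and the supernatant dried and reconstituted in mobile phase. Analysed by LC electrochemical array against a 0.8 μg/ml standard.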

[8] = Plasma half life in po dosed mouse; type: ADME, organism-based; outline: as §1
[9] = organism: Mus musculus; assay: Reduction of decrease in motor dysfunction in R6/2 mouse assessed as increase in latency to fall at 8 weeks of age by rotarod test; type: functional; design: scale not given: the % may be the effect or the level left
Outline: (§3)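 R6/2 mice dosed orally at 0, 100 or 200 mg/kg/12 h from 24 days of age until death. Rotarod latency to fall tested at 5, 8 and 11 weeks of age. n = 15; geometric mean ± 95% CI; mixed-model analysis.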

[10] = system: Mus musculus; assay: Reduction of decrease in motor dysfunction in R6/2 mouse assessed as improvement in wire-hang endurance at 100 mg/kg/12 hrs after 12.5 weeks; type: functional, organism-based
Outline: (§4)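 Female R6/2 mice dosed by oral gavage at 0, 100 or 200 mg/kg/12 h from 24 days of age. Wire-hang endurance tested at 9.5 and 12.5 weeks: mouse placed on horizontal wire mesh, mesh gently inverted, and time hanging recorded. Three trials per day on three consecutive days, averaged. n = 15; geometric mean ± 95% CI; mixed-model analysis.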

[11] = Lipophilicity, log P of the compound; type: physicochemical; settings: octanol/water
[12] = target: T1, Adenosine receptor A3 (Homo sapiens, UniProt P0DMS8); assay: Inhibition of adenosine A3 receptor; outline: as §2
T1 sequence (P0DMS8 whole entry): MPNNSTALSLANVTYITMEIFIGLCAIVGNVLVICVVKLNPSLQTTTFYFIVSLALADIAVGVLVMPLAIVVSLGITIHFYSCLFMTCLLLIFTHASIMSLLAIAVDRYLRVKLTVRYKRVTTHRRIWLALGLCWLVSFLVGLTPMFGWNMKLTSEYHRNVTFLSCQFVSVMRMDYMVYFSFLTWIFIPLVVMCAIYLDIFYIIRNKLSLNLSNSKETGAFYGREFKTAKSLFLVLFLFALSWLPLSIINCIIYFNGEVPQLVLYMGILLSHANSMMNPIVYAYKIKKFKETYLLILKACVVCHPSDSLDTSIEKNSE

[13] = system: Mus musculus; assay: Toxicity in R6/2 mouse assessed as survival at 100 mg/kg/12 hrs for 4 weeks; type: organism-based; settings: in vivo
[14] = system: Plasma; assay: Drug concentration in mouse plasma at 25 mg/kg, po after 24 hrs; type: ADME, organism-based; design: dose 25 mg/kg, route oral; settings: in vivo; outline: as §1
[15] = target: Sodium-dependent dopamine transporter (Homo sapiens, UniProt Q01959); assay: Inhibition of DAT; outline: as §2
Sequence of Sodium-dependent dopamine transporter (Q01959 whole entry): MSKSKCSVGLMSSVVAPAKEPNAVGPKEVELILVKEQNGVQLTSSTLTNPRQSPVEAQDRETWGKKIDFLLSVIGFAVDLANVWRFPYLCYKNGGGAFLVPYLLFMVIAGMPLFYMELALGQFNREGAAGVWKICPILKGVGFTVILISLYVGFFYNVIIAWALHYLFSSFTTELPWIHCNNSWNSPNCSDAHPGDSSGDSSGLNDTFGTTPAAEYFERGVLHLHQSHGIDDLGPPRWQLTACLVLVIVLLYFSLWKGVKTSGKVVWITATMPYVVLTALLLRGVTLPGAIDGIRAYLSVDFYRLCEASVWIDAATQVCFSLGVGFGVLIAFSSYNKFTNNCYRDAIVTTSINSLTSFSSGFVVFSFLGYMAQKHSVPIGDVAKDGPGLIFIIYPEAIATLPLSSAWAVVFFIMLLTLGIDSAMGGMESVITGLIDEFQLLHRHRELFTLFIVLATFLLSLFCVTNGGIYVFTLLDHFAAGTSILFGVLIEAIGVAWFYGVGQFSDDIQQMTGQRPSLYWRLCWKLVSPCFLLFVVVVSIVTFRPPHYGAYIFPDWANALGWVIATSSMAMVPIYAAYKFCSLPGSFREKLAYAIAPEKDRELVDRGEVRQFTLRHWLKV

[16] = organism: Mus musculus; assay: Reduction of decrease in motor dysfunction in R6/2 mouse assessed as improvement in wire-hang endurance after 9.5 weeks; type: organism-based; settings: in vivo, 1596 h; outline: as §4
[17] = system: Mus musculus; assay: Toxicity in R6/2 mouse assessed as body weight at 200 mg/kg/12 hrs for 4 weeks; type: organism-based; settings: in vivo
Outline: (§5)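 Chronic tolerability study in adult female R6/2 mice (back-crossed onto C57BL/6 × CBA F1), n = 10 per group. Oral gavage twice daily at 50, 100 or 200 mg/kg/12 h for 4 weeks, given as a suspension made fresh daily. Body weight was recorded weekly at the same time of day.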

[18] = system: Mus musculus; assay: Decrease in neuronal atrophy in R6/2 mouse assessed as striatal neuronal cell body volume at 200 mg/kg relative to control; type: functional; design: scale not given: the % may be the effect or the level left
Outline: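 Female R6/2 mice given oral gavage twice daily from 3 weeks of age until death or kill. Perfused at 90 days with 2% paraformaldehyde. Every eighth 50 μm thionin-stained section used; striatal neuronal cell body volume estimated stereologically by the nucleator method. n = 10; mean ± SEM; ANOVA versus placebo-treated R6/2 mice.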

[19] = system: Mus musculus; assay: Toxicity in R6/2 mouse assessed as effect on body weight at 100 mg/kg/12 hrs for 4 weeks; type: organism-based; settings: in vivo; outline: as §5
[20] = system: Mus musculus; assay: Toxicity in R6/2 mouse assessed as effect on body weight at 50 mg/kg/12 hrs for 4 weeks; type: organism-based; settings: in vivo
Outline: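 Chronic tolerability study in adult R6/2 mice, n = 10 per group, dosed with 50, 100 or 200 mg/kg/12 h for 4 weeks by oral gavage. Body weight recorded weekly at the same time of day.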

[21] = organism: Mus musculus; assay: Reduction of decrease in motor dysfunction in R6/2 mouse assessed as increase in latency to fall at 11 weeks of age by rotarod test; type: functional; design: scale not given: the % may be the effect or the level left; outline: as §3

O=C(Nc1ccc(Br)cc1)c1cccc(S(=O)(=O)Nc2ccc(Br)cc2)c1
IC50 [1]: 0.05 µM | Activity [2]: 35% | half-life [3]: 1.6 h | Drug uptake [4]: < 15 pmol/g | Activity [5]: Non-toxic | IC50 [6]: 2.79 µM | concentration at 5 h [7]: 25 µM | half-life [8]: 1.5 h | Activity [9]: 37% | Activity [10]: Active | logP [11]: 5.2 | IC50 [12]: 5.76 µM | Activity [13]: Non-toxic | Cp [14]: < 3 pmol/g | IC50 [15]: 1.7 µM | Activity [16]: Active | Activity [17]: Non-toxic | Activity [18]: 20% | Activity [19]: Non-toxic | Activity [20]: Non-toxic | Activity [21]: 43%
